Structures are written as SMILES. pKi: −log10 of the molar value.

Data on one compound can be found in BindingDB's records for doi:10.1021/jm970460b (University of Wisconsin-Milwaukee, 1998).

The target of this experiment is Gamma-aminobutyric acid receptor subunit alpha-6/beta-3/gamma-2 (Homo sapiens, UniProt Q16445+P18507+P28472). Description: Binding affinity measured using LtK- cell membranes expressing Gamma-aminobutyric acid A receptor alpha-6-beta-3-gamma-2. In short, it runs like this:
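Cells scraped, resuspended in 10 mM KH2PO4/100 mM KCl, pH 7.4. Incubation 1 h at 4 °C to equilibrium, filtration, scintillation counting. Ki from iterative least-squares fit, mean of two determinations.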

Gamma-aminobutyric acid receptor subunit alpha-6/beta-3/gamma-2, sequence (Q16445 whole entry): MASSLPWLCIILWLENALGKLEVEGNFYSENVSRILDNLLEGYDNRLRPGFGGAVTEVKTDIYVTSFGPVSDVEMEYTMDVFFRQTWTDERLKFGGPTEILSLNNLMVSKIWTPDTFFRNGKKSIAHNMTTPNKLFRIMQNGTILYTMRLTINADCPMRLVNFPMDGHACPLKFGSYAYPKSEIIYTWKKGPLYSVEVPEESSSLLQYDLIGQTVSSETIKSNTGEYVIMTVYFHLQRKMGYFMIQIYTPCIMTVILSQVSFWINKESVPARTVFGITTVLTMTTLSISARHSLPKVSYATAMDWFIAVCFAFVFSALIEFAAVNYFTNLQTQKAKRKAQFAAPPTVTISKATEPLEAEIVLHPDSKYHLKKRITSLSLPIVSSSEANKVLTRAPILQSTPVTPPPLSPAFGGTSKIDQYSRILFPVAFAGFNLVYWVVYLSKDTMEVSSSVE
Gamma-aminobutyric acid receptor subunit alpha-6/beta-3/gamma-2, sequence (P18507 as listed by the source): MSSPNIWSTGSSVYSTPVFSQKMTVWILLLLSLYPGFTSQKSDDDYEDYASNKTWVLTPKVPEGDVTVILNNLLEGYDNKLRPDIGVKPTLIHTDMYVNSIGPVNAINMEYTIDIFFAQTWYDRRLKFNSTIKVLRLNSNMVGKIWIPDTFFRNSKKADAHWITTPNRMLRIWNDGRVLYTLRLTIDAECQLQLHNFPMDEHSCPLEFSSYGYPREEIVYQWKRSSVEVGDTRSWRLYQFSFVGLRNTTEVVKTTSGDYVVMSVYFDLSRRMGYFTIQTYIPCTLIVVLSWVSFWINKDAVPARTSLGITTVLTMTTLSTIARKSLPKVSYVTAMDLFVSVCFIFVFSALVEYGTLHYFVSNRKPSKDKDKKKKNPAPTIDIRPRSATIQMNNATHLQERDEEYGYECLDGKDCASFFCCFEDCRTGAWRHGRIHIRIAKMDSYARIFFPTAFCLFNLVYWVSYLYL
Gamma-aminobutyric acid receptor subunit alpha-6/beta-3/gamma-2, sequence (P28472 whole entry): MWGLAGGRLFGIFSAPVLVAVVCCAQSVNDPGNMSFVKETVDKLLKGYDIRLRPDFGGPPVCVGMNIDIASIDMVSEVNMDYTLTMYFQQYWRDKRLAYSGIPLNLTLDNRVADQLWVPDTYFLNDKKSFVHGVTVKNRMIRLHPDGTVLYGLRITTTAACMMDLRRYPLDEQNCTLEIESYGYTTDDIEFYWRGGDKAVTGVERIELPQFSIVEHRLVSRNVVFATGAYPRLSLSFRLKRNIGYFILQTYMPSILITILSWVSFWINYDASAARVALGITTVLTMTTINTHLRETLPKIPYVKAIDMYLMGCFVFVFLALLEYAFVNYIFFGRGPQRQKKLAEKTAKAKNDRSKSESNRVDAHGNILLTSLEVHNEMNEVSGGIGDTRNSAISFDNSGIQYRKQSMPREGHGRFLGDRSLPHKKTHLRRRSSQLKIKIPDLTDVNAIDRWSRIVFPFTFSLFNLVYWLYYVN

Consider `CCOC(=O)c1[nH]cc2nc3ccc(OCc4ccccc4)cc3c-2c1COC` [6-Benzyloxy-4-methoxymethyl-9H-beta-carboline-3-carboxylic acid ethyl ester], for which the pKi (in general, the negative decadic logarithm of the Ki, by convention in mol/L) is less than 6.00.
